# Assay outcomes as filed in PubChem.
# Shown are actives, neighbours in structure and some others; about 1.9% of the full set was active somewhere.
# CHRM4 agonist: human M4 muscarinic receptor agonists, primary screen, CHO-K1 cells, Fluo-8 calcium fluorescence | CHO-K1 hM4/Gqi5; vehicle 0%, full acetylcholine response 100% | activation, % at 3 µM | 0.14% of 360,000 active;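 active = activation above the run mean over all test wells plus 3 SD, cut at about 32% in these data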;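 note: peak over basal fluorescence ratio per well then scaled between controls; 0% = DMSO wells and 100% = acetylcholine at EC100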
# CHRM5 antagonist: human M5 muscarinic receptor antagonists, primary screen, CHO cells, Fluo-8 calcium fluorescence | 0.59% of 360,000 active | CHO-hM5 cells, ACh EC80 | AID 624040, 2012 | inhibition, % at 3 µM | Muscarinic acetylcholine receptor M5 (Homo sapiens), P08912;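 active = inhibition above a per-plate cutoff, the mean of that plate's test compounds plus 3 SD, cut at about 27% in these data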;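 note: 0% = acetylcholine EC80 with DMSO and 100% = DMSO without agonist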
# Target sequence (P08912 whole entry, looked up): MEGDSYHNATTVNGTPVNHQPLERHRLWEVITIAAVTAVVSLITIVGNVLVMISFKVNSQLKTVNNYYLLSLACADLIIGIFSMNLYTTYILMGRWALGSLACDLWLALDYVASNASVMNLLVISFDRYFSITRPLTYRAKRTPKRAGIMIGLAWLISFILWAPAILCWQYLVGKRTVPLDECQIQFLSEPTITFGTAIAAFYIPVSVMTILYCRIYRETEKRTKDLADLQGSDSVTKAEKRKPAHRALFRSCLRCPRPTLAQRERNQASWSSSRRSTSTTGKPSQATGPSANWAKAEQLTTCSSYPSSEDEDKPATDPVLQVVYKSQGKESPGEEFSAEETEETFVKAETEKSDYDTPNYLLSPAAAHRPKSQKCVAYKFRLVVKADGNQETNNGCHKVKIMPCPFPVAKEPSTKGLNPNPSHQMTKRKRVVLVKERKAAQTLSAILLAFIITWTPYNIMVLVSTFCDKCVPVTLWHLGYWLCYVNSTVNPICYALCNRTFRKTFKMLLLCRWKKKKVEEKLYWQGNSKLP
# M4 antag: human M4 muscarinic receptor antagonists, primary screen, CHO cells, Fluo-8 calcium fluorescence; Muscarinic acetylcholine receptor M4 (Homo sapiens), P08173; CHO-hM4 cells, ACh EC80; inhibition, % at 3 µM; 0.73% of 360,000 active;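 active = inhibition above its plate's cutoff, the mean inhibition of sample wells plus 3 SD, cut at about 27% in these data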;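 note: 0% = acetylcholine EC80 with DMSO and 100% = DMSO without agonist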
# M4 PAM: human M4 muscarinic receptor positive allosteric modulators, primary screen, CHO-K1 cells, Fluo-8 calcium fluorescence. CHO-K1 hM4/Gqi5, ACh EC20; 0% = ACh EC20, 100% = maximal ACh. activation, % at 3 µM. 0.4% of 360,000 active. Muscarinic acetylcholine receptor M4 (Homo sapiens), P08173;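 active = activation above its plate's cutoff, the mean activation of sample wells plus 3 SD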
# CHRM5 PAM: human M5 muscarinic receptor positive allosteric modulators, primary screen, CHO-K1 cells, Fluo-8 calcium fluorescence; CHO-K1 hM5, ACh EC20 PAM; 0% = ACh EC20, 100% = ACh EC100; activation, % at 3 µM; 0.3% of 360,000 active;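 active = activation above the run cutoff, the mean activation of all test compounds plus 3 SD, cut at about 18% in these data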
#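 system = human M5 receptor in CHO-K1 cells | reagent = EC20 acetylcholine as agonist stimulus | compound dosing = single-point, 3 µM nominal | incubation = Fluo-8 loading 80 min at 37 °C plus 30 min room temperature | detection = Fluo-8 calcium dye fluorescence, kinetic read | benchmarks = low control EC20 acetylcholine (0%), high control EC100 acetylcholine (100%)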
# M5 ag: human M5 muscarinic receptor agonists, primary screen, CHO-K1 cells, Fluo-8 calcium fluorescence. CHO-K1 hM5 cells; 0% DMSO wells, 100% maximal acetylcholine response. activation, % at 3 µM. 0.19% of 360,000 active. AID 624037, 2012;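 active = activation above the run's mean over test compounds plus 3 SD, cut at about 23% in these data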;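 note: signal is peak over basal fluorescence ratio across the kinetic read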
# Numbers without * were called inactive.
SMILES,CHRM4 agonist,CHRM5 antagonist,M4 antag,M4 PAM,CHRM5 PAM,M5 ag
CSc1cccc(NC(=O)Nc2ccc(Cl)cc2)c1,9,31*,9,-9,-15,8
Cc1cc(C(C)(C)CC(C)(C)C)ccc1OCCOCC[N+](C)(C)Cc1ccccc1,0,7,27*,-14,-15,-2
NCCCC(=O)N1c2ccccc2Sc2ccc(Cl)cc21,2,77*,64*,-19,-23,-11
COc1ccccc1-n1c(-c2ccccc2)c[n+]2c1CCc1ccccc1-2,1,31*,34*,-17,-18,-11
O=C(Nc1ccccc1)N(c1ccccc1)C1C=CS(=O)(=O)C1 (stereo unspecified),-1,6,45*,-11,-5,-2
O=C(NC1CCCCC1)C(c1ccccc1)N1CCCC1 (stereo unspecified),0,12,46*,-17,-29,-13
Cc1c(C2(O)CCCCC2)[nH]c2cnccc12,2,7,-12,6,2,-11
CCCC(=O)OCCNc1cc(Sc2nc3ccccc3[nH]2)c2nonc2c1[N+](=O)[O-],4,34*,55*,-14,-2,-4
CC1(C(=O)Nc2cccc(NS(C)(=O)=O)c2)CCN1Cc1ccccc1OC(F)F (stereo unspecified),7,1,2,-4,1,1
Cc1ccc(-c2nc3sc4c(c3c(=O)n2N)CCCC4)cc1,0,1,7,38*,10,1
Cn1c(=O)c2[nH]c(CCCCCCCCc3nc4ccccc4[nH]3)nc2n(C)c1=O,14,19,30*,-10,-36,-7
CC[C@]12C(=O)N(C)C[C@H]([C@@H]3C(=O)N(C)C(=O)[C@@H]31)N2C(=O)c1ccccc1,2,9,-10,8,12,1
C/C(=N\Nc1ccc(Cl)cc1)c1c(O)cc(C)oc1=O,17,3,-6,-6,-8,2
COc1ccc(Oc2cn[nH]c2-c2ccc(O)cc2O)cc1,6,0,11,13,2,6
N#CC1(CCCN2CCCCC2)c2ccccc2CCc2ccccc21,9,27,26*,-68,-36,-17
O=C(CCSCc1ccccc1Cl)N1CCN(c2cccc(Cl)c2)CC1,0,-11,-17,23*,0,-1
O=C(O)C1CCC(=O)N(C2CCCCC2)C1c1ccccc1Cl (stereo unspecified),1,-10,0,15,19*,2
CCCC#CCN1CCN(C23CC4CC(CC(C4)C2)C3)CC1,1,15,28*,-11,-12,-7
CCOc1cc(/C=C/C(=O)c2ccc(OC)c(CN3CCOCC3)c2)cc(Br)c1O,33*,5,0,-14,-6,10
Cc1cccc(NC(=O)/C(C#N)=C\c2cn(CC(=O)O)c3ccccc23)c1,2,28*,6,3,-12,-4
N#Cc1ccc2[nH]cc(C3c4cc(F)ccc4C=C(c4ccsc4)N3c3ccc(C#CCCO)cc3)c2c1 (stereo unspecified),2,4,41*,-15,-9,-5
CC(C)C[C@H]1CN(CCCC[C@@H]2CNC(=O)C(=O)N2Cc2ccccc2)C(=O)C(=O)N1CCc1ccccc1,-1,-3,13,-3,2,-1
Cn1nc(Cc2cccc3ccccc23)c(C#N)c1N,1,-4,3,10,10,5
O=C1c2ccccc2-c2onc3ccc(NCc4ccco4)c1c23,10,22,16,-7,-10,16
Cc1ccc(OC(=O)CCS(=O)(=O)c2ccc(C)cc2)cc1,1,-6,-1,18*,16,-3
SMILES,CHRM4 agonist,CHRM5 antagonist,M4 antag,M4 PAM,CHRM5 PAM,M5 ag
CCCCC1NC(C(=O)O)CS1 (stereo unspecified),1,5,7,-5,-1,2
COc1ccc2c(c1)c(C(C)=O)c(C)n2-c1ccccc1OC,0,2,-1,-8,-2,-3
O=[N+]([O-])c1ccc(Nc2ccc(Cl)cc2)nc1,8,31*,5,-13,-15,-4
C=CCN1CCN(C(=O)c2cc3c(s2)CCC(CC)C3)CC1 (stereo unspecified),1,8,13,-6,-3,-4
CCOC(=O)CC1CCCCN1C(=O)c1cc(COc2cccc3cnccc23)on1 (stereo unspecified),32*,40*,55*,-13,-15,10
O=C(CC(=O)c1cc(Cl)ccc1O)c1ccccc1,0,1,-8,5,0,1
CC(C)COC(=O)N1CCCC(c2cc(C(=O)Nc3ccccc3Cl)no2)C1 (stereo unspecified),-2,8,-15,5,9,-1
Cc1cn([C@H]2C[C@H](O)[C@@H](CNCc3cc(Br)ccc3OCc3ccccc3)O2)c(=O)[nH]c1=O,2,-8,-12,2,6,0
CC(C)C[C@H]1CNC(=O)C(=O)N1C[C@@H]1CCCN1C[C@H](Cc1ccc(O)cc1)N1C[C@H](Cc2ccccc2)N(CC2CCCCC2)C(=O)C1=O,-1,7,37*,0,-11,-3
CC(C)N(CC#CCC(O)(c1ccccc1)c1ccccc1)C(C)C,2,9,22,-27,-18,-7
Cc1sc2ncn(CC(=O)N3CCCC(C)C3)c(=O)c2c1S(=O)(=O)N1CCCCC1 (stereo unspecified),1,1,0,-1,4,0
Cc1cc(C)c2c(=O)n(CC(=O)Nc3cccc(Cl)c3C)sc2n1,67*,21,70*,-37,-9,28*
CCc1ccc(Nc2n[n+](-c3ccccc3)c(-c3c(Cl)cccc3Cl)s2)cc1,43*,70*,24,-19,-25,49*
COc1cccc(/C=C2\CCCCC2=O)c1,0,-26,-18,1,31*,0
O=C(NCCCN1CCOCC1)c1ccc(CSc2ccc(Cl)cc2)cc1,11,6,-7,-8,-3,-11
CCOC(=O)c1c(C)[nH]c(C)c1C(=O)COC(=O)c1nn(CC)c(=O)c2ccccc12,6,0,-8,5,-2,4
